The text below walks through data of ChEMBL document CHEMBL1146840, “Syntheses and radical scavenging activities of resveratrol derivatives” (Bioorg Med Chem Lett, 2004).

Molecules are shown by their SMILES.

The first series in a line: Free radical scavenging activity of DPPH was determined. The gist of the method: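 DPPH bleaching assay: sample solution mixed 1:9 with ethanolic DPPH (1.01×10^-4 M), kept 30 min at room temperature, then A518 read and remaining DPPH calculated. Triplicate, repeated at least three times.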
Background: Loss of DPPH colour is used to gauge radical scavenging.
Broadly, the IC50 is the concentration that gives 50% inhibition. On to `Oc1ccc(/C=C/c2cc(O)cc(O)c2Br)cc1`, for which the IC50 stood at 35.9 µM.
The same measure, in the same setting: the same measure for `COc1cc(/C=C/c2ccc(O)c(CCF)c2)cc(OC)c1`: 69.5 µM; for `Oc1ccc(/C=C/c2cc(O)cc(O)c2)cc1` [RESVERATROL]: 123 µM; for `Oc1cc(O)cc(/C=C/c2ccc(O)c(CCF)c2)c1`: 47.4 µM.
Same read-out and setting: the result for `Oc1ccc(/C=C/c2cc(O)c(I)c(O)c2)cc1` reads 70.6 µM.
In turn, `Oc1cc(O)cc(/C=C/c2ccc(O)c(Br)c2)c1` registered an IC50 of 51.2 µM. This IC50 and that of the compound before are within 1.5-fold of each other.
The same measure, in the same setting: the result for `Oc1cc(O)cc(/C=C/c2ccc(O)c(I)c2)c1` reads 73.4 µM.

A short description of the next series: Free radical scavenging activity of DPPH w.r.t. resveratrol was determined. The method, boiled down:
(§1)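 Ethanolic DPPH (1.01×10^-4 M) plus sample (1:9 by volume), 30 min at room temperature, absorbance at 518 nm, decrease versus control. Triplicate, repeated at least three times. The relative value is the IC50 of resveratrol divided by the IC50 of the test compound.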
`Oc1ccc(/C=C/c2cc(O)cc(O)c2)cc1` [RESVERATROL] gave a Relative IC50 of 1.

Another series in a line: Free radical scavenging activity of DPPH was determined; value taken from reference 11.
For the compound `OC[C@H]1O[C@@H](Oc2cc(O)cc(/C=C/c3ccc(O)cc3)c2)[C@H](O)[C@@H](O)[C@@H]1O` [PICEID], the midpoint of inhibition, the IC50, lay at 200 µM.
The same measure, in the same setting: the result for `Oc1cc(O)cc(/C=C/c2ccc(O)c(O)c2)c1` [PICEATANNOL] reads 29 µM; that for `Oc1cc(O)c2c(c1)O[C@H](c1ccc(O)c(O)c1)[C@H](O)C2` [(-)-EPICATECHIN], 15.7 µM; that for `OC[C@H]1O[C@@H](Oc2cc(O)cc(/C=C/c3ccc(O)c(O)c3)c2)[C@H](O)[C@@H](O)[C@@H]1O`, 30.6 µM.
On the same count and under the same terms, the same measure for `Oc1ccc(/C=C/c2cc(O)cc(O)c2)cc1` [RESVERATROL]: 74 µM.
Consider `Oc1cc(O)c2c(c1)O[C@H](c1ccc(O)c(O)c1)[C@@H](O)C2` [CIANIDANOL], for which it took 20.2 µM to reach half-maximal inhibition (IC50).

The nature of a further series: Half life of the radiolabeled compound was determined. Type of series: ADME.
Compound `[18FH]` [F-18] gave a T1/2 of 1.83 h.

A further series can be described thus: Free radical scavenging activity of DPPH relative to resveratrol was determined. The method, boiled down:
as §1
Compound `OC[C@H]1O[C@@H](Oc2cc(O)cc(/C=C/c3ccc(O)cc3)c2)[C@H](O)[C@@H](O)[C@@H]1O` [PICEID] displayed a Relative IC50 of 0.37.
The same measure, in the same setting: the result for `Oc1cc(O)cc(/C=C/c2ccc(O)c(O)c2)c1` [PICEATANNOL] reads 2.55; that for `Oc1cc(O)c2c(c1)O[C@H](c1ccc(O)c(O)c1)[C@H](O)C2` [(-)-EPICATECHIN], 4.71.
In the case of `Oc1ccc(/C=C/c2cc(O)cc(O)c2Br)cc1`, the Relative IC50 is 3.43.
Still for that read-out and setting: the same measure for `COc1cc(/C=C/c2ccc(O)c(CCF)c2)cc(OC)c1`: 1.77; for `OC[C@H]1O[C@@H](Oc2cc(O)cc(/C=C/c3ccc(O)c(O)c3)c2)[C@H](O)[C@@H](O)[C@@H]1O`: 2.42; for `Oc1cc(O)cc(/C=C/c2ccc(O)c(CCF)c2)c1`: 2.6.
Consider `Oc1cc(O)c2c(c1)O[C@H](c1ccc(O)c(O)c1)[C@@H](O)C2` [CIANIDANOL], for which the Relative IC50 was 3.66.
The same measure, in the same setting: the result for `Oc1ccc(/C=C/c2cc(O)c(I)c(O)c2)cc1` reads 1.75.
Still for that read-out and setting: the result for `Oc1cc(O)cc(/C=C/c2ccc(O)c(Br)c2)c1` reads 2.41; that for `Oc1cc(O)cc(/C=C/c2ccc(O)c(I)c2)c1`, 1.68.

Another series is described as follows: Free radical scavenging activity of DPPH expressed as percent polyphenol.
Regarding `COc1ccc(/C=C/c2cc(OC)cc(OC)c2Br)cc1`, the Activity stood at 26.6%.
For the compound `Oc1ccc(/C=C/c2cc(O)cc(O)c2Br)cc1`, the Activity is 85.8%.
Still for that read-out and setting: the result for `COc1cc(/C=C/c2ccc(O)c(CCF)c2)cc(OC)c1` reads 50.4%; that for `Oc1ccc(/C=C/c2cc(O)cc(O)c2)cc1` [RESVERATROL], 100%; that for `Oc1cc(O)cc(/C=C/c2ccc(O)c(CCF)c2)c1`, 95.6%.
Still for that read-out and setting: the same measure for `Oc1ccc(/C=C/c2cc(O)c(I)c(O)c2)cc1`: 72%.
Compound `Oc1cc(O)cc(/C=C/c2ccc(O)c(Br)c2)c1` showed an Activity of 98%.
Still for that read-out and setting: the result for `Oc1cc(O)cc(/C=C/c2ccc(O)c(I)c2)c1` reads 88%.
